From ChEMBL document CHEMBL1126729, “Quinolone antibacterials: synthesis and biological activity of carbon isosteres of the 1-piperazinyl and 3-amino-1-pyrrolidinyl side chains” (J Med Chem, 1993)
≈ marks a conversion by molar mass, not a printed value.

Columns and labels:
Assay type in all cases: functional
[1] = test system: Bacteria; test: Geometric mean of MIC was determined in vitro against gram-positive strains using standard microtitration techniques
In short: (§1)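 Per-compound geometric means of the microtitration MICs (μg/mL), calculated separately across the Gram-negative strains and the Gram-positive strains. Pseudomonas aeruginosa is excluded from the Gram-negative mean.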

[2] = test system: Mus musculus; test: Protective dose in vivo was determined in acute, lethal systemic infections in female Charles River CD-1 mice against Streptococcus pyogenes C-203; settings: read-out: PD50
In short: (§2)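 Female Charles River CD-1 mice with an acute, lethal systemic infection received a single compound dose at the time of challenge. The median protective dose (PD50, mg/kg) was taken as the read-out.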

[3] = Geometric mean of MIC was determined in vitro against gram-negative strains using standard microtitration techniques; in short: as §1
[4] = test system: Mus musculus; test: Protective dose in vivo was determined in acute, lethal systemic infections in female Charles River CD-1 mice against Escherichia coli Vogel; settings: read-out: PD50; in short: as §2
[5] = test system: Streptococcus pyogenes; test: (§3) Antibacterial activity was tested in vitro against Streptococcus pyogenes C-203 using standard microtitration techniques
In short: (§4)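 MIC (μg/mL) by standard broth microtitration, as part of a panel of six Gram-negative and five Gram-positive organisms.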

[6] = test system: Klebsiella pneumoniae; test: Antibacterial activity was tested in vitro against Klebsiella pneumoniae MGH-2 using standard microtitration technique
In short: (§5)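 Broth microtitration MIC testing against a panel of six Gram-negative and five Gram-positive bacterial strains. Values are given as MIC in μg/mL.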

[7] = test system: Providencia rettgeri; test: Antibacterial activity was tested in vitro against M-1771 strain of Providencia rettgeri using standard microtitration techniques; in short: as §5
[8] = test system: Escherichia coli; test: Antibacterial activity was tested in vitro against Escherichia coli Vogel using standard microtitration techniques; in short: as §5
[9] = test system: Staphylococcus aureus; test: Antibacterial activity was tested in vitro against Staphylococcus aureus H-288 using standard microtitration techniques; in short: as §5
[10] = test system: Enterococcus faecalis; test: Antibacterial activity was tested in vitro against Enterococcus faecalis MGH-2 using standard microtitration techniques; in short: as §5
[11] = test system: Streptococcus pneumoniae; test: Antibacterial activity was tested in vitro against Streptococcus pneumoniae SV-1 using standard microtitration techniques; in short: as §5
[12] = test system: Pseudomonas aeruginosa; test: Antibacterial activity was tested in vitro against Pseudomonas aeruginosa UI-18 using standard microtitration techniques; in short: as §5
[13] = test system: Enterobacter cloacae; test: Antibacterial activity was tested in vitro against Enterococcus cloacae MA-2646 using standard microtitration techniques; in short: as §5
[14] = test system: Escherichia coli; test: Antibacterial activity was tested in vitro against Escherichia coli H-560 using standard microtitration techniques; in short: as §5
[15] = test system: Staphylococcus aureus; test: (§6) Antibacterial activity was tested in vitro against Staphylococcus aureus UC-76 using standard microtitration techniques; in short: as §4
[16] = target: DNA gyrase (Escherichia coli, UniProt P0AES4+P0AES6); test: Inhibition of the gyrase mediated cleavage of supercoiled DNA
[17] = test system: Klebsiella pneumoniae; test: Antibacterial activity was tested in vitro against Klebsiella pneumoniae MGH-2 using standard microtitration techniques; in short: as §4
[18] = test system: Mus musculus; test: Protective dose in vivo was determined in acute, lethal systemic infections in female Charles River CD-1 mice against Streptococcus pyogenes C-203; 50/45.; settings: read-out: PD50
[19] = test system: Mus musculus; test: Protective dose in vivo was determined in acute, lethal systemic infections in female Charles River CD-1 mice against Escherichia coli Vogel; 6/1.1.; settings: read-out: PD50
[20] = test system: Streptococcus pyogenes; test: as §3; in short: as §5; remark: listed apart in the source
[21] = test system: Staphylococcus aureus; test: as §6; in short: as §5; remark: listed apart in the source

Compound | MIC [1] [µg/mL] | ED50 [2] [mg/kg] | MIC [3] [µg/mL] | ED50 [4] [mg/kg] | MIC [5] [µg/mL] | MIC [7] [µg/mL] | MIC [8] [µg/mL] | MIC [9] [µg/mL] | MIC [10] [µg/mL] | MIC [11] [µg/mL] | MIC [12] [µg/mL] | MIC [13] [µg/mL] | MIC [14] [µg/mL] | MIC [15] [µg/mL] | IC50 [16] [µM] | MIC [17] [µg/mL] | other results
O=C(O)c1cn(C2CC2)c2cc(N3CCNCC3)c(F)cc2c1=O [CIPROFLOXACIN] | 0.6 (≈ 1.81 µM) | > 260 | 0.05 (≈ 0.151 µM) | 1.2 |  |  |  |  |  |  |  |  |  |  |  |  | 
O=C(O)c1cn(C2CC2)c2cc(C3CCNCC3)c(F)cc2c1=O | 1.8 (≈ 5.45 µM) |  | 0.3 (≈ 0.908 µM) | 13.8 | 0.4 (≈ 1.21 µM) | 0.8 (≈ 2.42 µM) | 0.2 (≈ 0.605 µM) | 6.3 (≈ 19.1 µM) | 3.1 (≈ 9.38 µM) | 3.1 (≈ 9.38 µM) | 1.6 (≈ 4.84 µM) | 0.2 (≈ 0.605 µM) | 0.2 (≈ 0.605 µM) | 0.8 (≈ 2.42 µM) | 11.5 |  | MIC [6]: 0.4 µg/mL (≈ 1.21 µM)
O=C(O)c1cn(-c2ccc(F)cc2F)c2nc(N3CCNCC3)c(F)cc2c1=O | 0.2 (≈ 0.495 µM) | 2.4 | 0.4 (≈ 0.989 µM) |  |  |  |  |  |  |  |  |  |  |  |  |  | 
NC1CCN(c2cc3c(cc2F)c(=O)c(C(=O)O)cn3C2CC2)C1 (stereo not given) | 0.09 (≈ 0.272 µM) | 97 | 0.04 (≈ 0.121 µM) | 3.4 |  |  |  |  |  |  |  |  |  |  | 7.85 |  | 
O=C(O)c1cn(C2CC2)c2nc(C3=CCNCC3)c(F)cc2c1=O | 0.6 (≈ 1.82 µM) | 42 | 0.03 (≈ 0.0911 µM) | 0.5 | 0.4 (≈ 1.21 µM) | 0.05 (≈ 0.152 µM) | 0.013 (≈ 0.0395 µM) | 1.6 (≈ 4.86 µM) | 0.8 (≈ 2.43 µM) | 0.8 (≈ 2.43 µM) | 0.2 (≈ 0.607 µM) | 0.025 (≈ 0.0759 µM) | 0.013 (≈ 0.0395 µM) | 0.2 (≈ 0.607 µM) | 11.5 | 0.05 (≈ 0.152 µM) | 
NC1CCN(c2nc3c(cc2F)c(=O)c(C(=O)O)cn3-c2ccc(F)cc2F)C1 (stereo not given) [TOSUFLOXACIN] | 0.04 (≈ 0.0989 µM) | 5.7 | 0.03 (≈ 0.0742 µM) | 0.6 |  |  |  |  |  |  |  |  |  |  | 7.42 |  | 
NC1CCN(c2nc3c(cc2F)c(=O)c(C(=O)O)cn3C2CC2)C1 (stereo not given) | 0.1 (≈ 0.301 µM) | 32 | 0.02 (≈ 0.0602 µM) | 2 |  |  |  |  |  |  |  |  |  |  | 9.03 |  | 
O=C(O)c1cn(C2CC2)c2nc(N3CCNCC3)c(F)cc2c1=O | 1.2 (≈ 3.61 µM) | 63 | 0.05 (≈ 0.15 µM) | 0.7 |  |  |  |  |  |  |  |  |  |  | > 75.2 |  | 
NC1C=C(c2nc3c(cc2F)c(=O)c(C(=O)O)cn3-c2ccc(F)cc2F)CC1 (stereo not given) | 0.09 (≈ 0.224 µM) |  | 0.07 (≈ 0.174 µM) |  |  | 0.2 (≈ 0.498 µM) | 0.05 (≈ 0.125 µM) | 0.1 (≈ 0.249 µM) | 0.2 (≈ 0.498 µM) | 0.1 (≈ 0.249 µM) | 1.6 (≈ 3.99 µM) | 0.05 (≈ 0.125 µM) | 0.025 (≈ 0.0623 µM) | 0.025 (≈ 0.0623 µM) | 15.7 | 0.1 (≈ 0.249 µM) | ED50 [18]: 50 mg/kg; ED50 [19]: 6 mg/kg; MIC [20]: 0.1 µg/mL (≈ 0.249 µM)
NC1C=C(c2nc3c(cc2F)c(=O)c(C(=O)O)cn3C2CC2)CC1 (stereo not given) | 0.35 (≈ 1.06 µM) | 50 | 0.07 (≈ 0.213 µM) | 1.2 | 0.4 (≈ 1.21 µM) | 0.1 (≈ 0.304 µM) | 0.05 (≈ 0.152 µM) | 0.8 (≈ 2.43 µM) | 0.4 (≈ 1.21 µM) | 0.4 (≈ 1.21 µM) | 0.8 (≈ 2.43 µM) | 0.05 (≈ 0.152 µM) | 0.05 (≈ 0.152 µM) | 0.1 (≈ 0.304 µM) | 11.5 | 0.1 (≈ 0.304 µM) | 
O=C(O)c1cn(C2CC2)c2cc(C3=CCNCC3)c(F)cc2c1=O | 0.46 (≈ 1.4 µM) | > 100 | 0.04 (≈ 0.122 µM) | 1.7 | 0.4 (≈ 1.22 µM) | 0.1 (≈ 0.305 µM) | 0.025 (≈ 0.0761 µM) | 0.8 (≈ 2.44 µM) | 0.8 (≈ 2.44 µM) | 0.8 (≈ 2.44 µM) | 0.8 (≈ 2.44 µM) | 0.025 (≈ 0.0761 µM) | 0.013 (≈ 0.0396 µM) | 0.1 (≈ 0.305 µM) | 2.74 | 0.1 (≈ 0.305 µM) | 
O=C(O)c1cn(-c2ccc(F)cc2F)c2nc(C3=CCNCC3)c(F)cc2c1=O | 0.53 (≈ 1.32 µM) |  | 0.15 (≈ 0.374 µM) |  | 0.4 (≈ 0.997 µM) | 0.4 (≈ 0.997 µM) | 0.1 (≈ 0.249 µM) | 0.8 (≈ 1.99 µM) | 1.6 (≈ 3.99 µM) | 0.4 (≈ 0.997 µM) | 1.6 (≈ 3.99 µM) | 0.1 (≈ 0.249 µM) | 0.1 (≈ 0.249 µM) | 0.2 (≈ 0.498 µM) | 12.5 | 0.2 (≈ 0.498 µM) | 
NC1C=C(c2cc3c(cc2F)c(=O)c(C(=O)O)cn3C2CC2)CC1 (stereo not given) | 0.35 (≈ 1.07 µM) |  | 0.13 (≈ 0.396 µM) | 5.2 | 0.2 (≈ 0.609 µM) | 0.2 (≈ 0.609 µM) | 0.1 (≈ 0.305 µM) | 0.8 (≈ 2.44 µM) | 0.8 (≈ 2.44 µM) | 0.4 (≈ 1.22 µM) | 0.8 (≈ 2.44 µM) | 0.1 (≈ 0.305 µM) | 0.1 (≈ 0.305 µM) |  | 8.53 | 0.2 (≈ 0.609 µM) | MIC [21]: 0.1 µg/mL (≈ 0.305 µM)
